The test system of data set [1] is Human gammaherpesvirus 4. Nature of the data set: Antiviral activity against Epstein-Barr virus infected in human akata cells. As to conditions: human gammaherpesvirus 4, Akata. In kind it is functional, organism-based. The essentials: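 Akata cells kept in RPMI 1640 with 10% fetal bovine serum, L-glutamine, penicillin and gentamicin at 37 °C, 5% CO2. Lytic infection induced in latently infected cells with F(ab')2 goat anti-human IgG. Total DNA purified; EBV genome copies quantified by real-time TaqMan PCR (900 nM primers, 200 nM probe).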

Data set [2] relates to Human betaherpesvirus 5. Nature of the data set: Antiviral activity against Human cytomegalovirus Towne infected in HFF cells by plaque reduction assay. In kind it is functional, organism-based. The following applies: Human betaherpesvirus 5, Towne. On the technique in general: Plaque reduction counts the foci of infection that form in a cell layer.
The nature of data set [3]: Cytotoxicity against HFF cells. In kind it is cell-based. As to conditions: human.
Data set [4] is described as follows: Selectivity index, ratio of CC50 for human Daudi cells to EC50 for Epstein-Barr virus. In kind it is functional.
The subject of data set [5] is Human gammaherpesvirus 4. Nature of the data set: Antiviral activity against Epstein-Barr virus infected in human daudi cells by DNA hybridization assay. In kind it is functional, organism-based. As to conditions: human gammaherpesvirus 4, Daudi.
Data set [6] relates to Human gammaherpesvirus 4. Nature of the data set: Antiviral activity against Epstein-Barr virus infected in human H1 cells by DNA hybridization assay. The following applies: human gammaherpesvirus 4, H1. In kind it is functional, organism-based.
Data set [7] can be described thus: Cytotoxicity against human Daudi cells by DNA hybridization assay. Format: cell-based.
Data set [8] relates to Human gammaherpesvirus 4. Nature of the data set: Antiviral activity against Epstein-Barr virus infected in human daudi cells by viral capsid immunofluorescence ELISA. In kind it is functional, organism-based. As to conditions: human gammaherpesvirus 4, Daudi. On the technique in general: ELISA stands for enzyme-linked immunosorbent assay.
A short description of data set [9]: Selectivity index, ratio of CC50 for human akata cells to EC50 for Epstein-Barr virus. Format: functional.
The nature of data set [10]: Cytotoxicity against human akata cells by DNA hybridization assay. Format: cell-based. The procedure, abridged: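 Latently infected Akata cells grown in RPMI 1640 with 10% fetal bovine serum, L-glutamine, penicillin and gentamicin at 37 °C in humidified 5% CO2.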
The test system of data set [11] is Human betaherpesvirus 5. Nature of the data set: Antiviral activity against Human cytomegalovirus AD169 infected in HFF cells by plaque reduction assay. In kind it is functional, organism-based.
Data set [12] is described as follows: Cytotoxicity against human Huh7 AVA5 cells. Format: cell-based, Huh-7. The essentials:
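AVA5 replicon cells (Huh7 carrying subgenomic CON1 HCV, genotype 1b) kept as sub-confluent cultures. Compound given daily in fresh medium for 3 days. Viability was read by neutral red dye uptake 24 h after the last dose.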

The test system of a further data set is Hepatitis C virus. In words: Antiviral activity against Hepatitis C virus infected in human Huh7 AVA5 cells by replicon assay. In kind it is functional, organism-based, Hepacivirus hominis. As to conditions: Huh-7. The essentials: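 HCV subgenomic CON1 genotype 1b replicon line AVA5 (Huh7), sub-confluent cultures. Compound added daily in fresh medium for 3 days. Assessed 24 h after last dose: intracellular HCV RNA by blot hybridization for EC50; cytotoxicity (CC50) by neutral red dye uptake.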
Background: A replicon is a self-replicating genome or part of one, used to study replication in cells.

Structures are written as SMILES. Calls of active or inactive are those of the source. The rule behind the calls is not given here.

For the compound `Nc1nc2c(ncn2COCCO)c(=O)[nH]1` [ACYCLOVIR], a half-maximal response in the data set on Human gammaherpesvirus 4 [1] (EC50) required 1.7 µM.

As for `Nc1nc2c(ncn2COC(CO)CO)c(=O)[nH]1` [GANCICLOVIR], the EC50 in the data set on Human betaherpesvirus 5 [2] was found to be 2.5 µM. This compound yielded a CC50 in data set [3] of over 100 µM.

`Nc1ncnc2c1ncn2/C=C1\CC1(F)CO` (stereo not drawn): the Selectivity index in data set [4] is on record as over 1.25. In addition, the concentration for a half-maximal effect (EC50) with Human gammaherpesvirus 4 [5] came to 167 µM; in the data set on Human gammaherpesvirus 4 [6] it was 3.6 µM; in the data set with Human gammaherpesvirus 4 [8] it was 2.3 µM. The same compound gave a CC50 in data set [7] of over 209 µM.

With `Nc1nc2c(ncn2/C=C2/CC2(CO)CO)c(=O)[nH]1` [FILOCICLOVIR], the Selectivity index in [9] was over 40. This compound also gave a CC50 in [10] of over 100 µM.

In turn, `Nc1nc2c(ncn2/C=C2\CC2(CO)CF)c(=O)[nH]1` (stereo not drawn) came in with an EC50 with Human gammaherpesvirus 4 [1] of 3.2 µM. Also, the CC50 in data set [10] was 64.1 µM.

Turning to `Nc1ncnc2c1ncn2/C=C1/CC1(CO)CF` (stereo not drawn), the figures for the EC50 with Human gammaherpesvirus 4 [1], with Human betaherpesvirus 5 [2] and in the data set with Hepatitis C virus were 0.5 µM, 46 µM and 6.5 µM, respectively. Besides, the result in the data set on Human betaherpesvirus 5 [11] was inactive. Besides, the CC50 was 11 µM in data set [12], 55.7 µM in data set [10] and over 100 µM in [3].

In the data set with Human gammaherpesvirus 4 [1], `Nc1nc2c(ncn2/C=C2/CC2(CO)CF)c(=O)[nH]1` (stereo not drawn) yielded an EC50 of 7.5 µM. Besides, the midpoint of cytotoxicity in [10], the CC50, lay at 59.7 µM.

For `Nc1ncnc2c1ncn2/C=C1/CC1(F)CO` (stereo not drawn), the Selectivity index in [4] was over 31.3. In the data set with Human gammaherpesvirus 4 [5], this compound gave an EC50 of 6.8 µM. For the same compound, the half-maximal cytotoxic concentration (CC50) in data set [7] was over 213 µM.

With `Nc1nc2c(ncn2/C=C2/CC2(F)CO)c(=O)[nH]1` (stereo not drawn), the Selectivity index in data set [4] is given as over 24.9. In the data set on Human gammaherpesvirus 4 [5], this compound gave an EC50 of 8 µM. For the same compound, in [7], the cytotoxic concentration (CC50) was over 199 µM.

`Nc1nc2c(ncn2/C=C2\CC2(F)CO)c(=O)[nH]1` (stereo not drawn): the Selectivity index in data set [4] was over 6.8. For the same compound, the values for the EC50 with Human gammaherpesvirus 4 [5] and with Human gammaherpesvirus 4 [8] were 29.1 µM and under 0.32 µM, respectively. The compound also had a half-maximal cytotoxic concentration (CC50) in data set [7] of over 199 µM.

Consider `Nc1ncnc2c1ncn2/C=C1\CC1(CO)CF` (stereo not drawn), for which the EC50 in the data set with Human gammaherpesvirus 4 [1] was found to be 3.4 µM. Besides, in data set [10], the CC50 is 53.6 µM.

Usually EC50 stands for the concentration needed to bring the measured effect to its halfway point. Low values mean a more potent agent, high ones a less potent agent. The CC50 is the concentration giving 50% cytotoxicity. Read a low CC50 as greater toxicity to the cells.
